Laboratory results from ChEMBL document CHEMBL1165849, “New structures and bioactivity properties of jasplakinolide (jaspamide) analogues from marine sponges” (2010).
One block for each compound: values may come before it. Active and inactive are the calls of the source. The calls are words filed in the database; no cut-off is given here.

How the values were obtained:
HCT-116 = assay: Growth inhibition of human HCT116 cells by sulforhodamine B assay; assay type: functional
HeLa = assay: Cytotoxicity against human HeLa cells at 80 nM after 34 hrs by microfilament disruption assay; assay type: functional, cell-based
MCF7 = assay: Growth inhibition of human MCF7 cells by sulforhodamine B assay; assay type: functional
M14 = assay: Growth inhibition of human M14 cells by sulforhodamine B assay; assay type: functional
How it was run: (§1)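 Tested by NCI in the NCI-DTP 60 cell line panel screen; GI50 was derived, with TGI and LC50 from the same data.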

HCT-15 = assay: Growth inhibition of human HCT15 cells by sulforhodamine B assay; assay type: functional; how it was run: as §1
SF-539 = assay: Growth inhibition of human SF539 cells by sulforhodamine B assay; assay type: functional; how it was run: as §1
786-0 = assay: Growth inhibition of human 786-0 cells by sulforhodamine B assay; assay type: functional; how it was run: as §1
OVCAR-3 = assay: Growth inhibition of human OVCAR-3 cells by sulforhodamine B assay; assay type: functional; how it was run: as §1
[1] = Growth inhibition of human […] cells by sulforhodamine B assay; assay type: functional; how it was run: as §1
HOP-62 = assay: Growth inhibition of human HOP62 cells by sulforhodamine B assay; assay type: functional; how it was run: as §1

GI50 (HCT-116; Homo sapiens, HCT-116): > 10000 nM
GI50 (MCF7; Homo sapiens, MCF7): > 10000 nM
SMILES: C/C1=C\[C@H](C)C[C@H](C)OC(=O)C[C@H](c2ccc(O)cc2)NC(=O)[C@@H](C[C@@]2(O)C(=O)Nc3ccccc32)N(C)C(=O)C(C)NC(=O)[C@@H](C)C1 (stereo partly specified)
Activity (HeLa): inactive

SMILES: C/C1=C\[C@H](C)C[C@H](C)OC(=O)C[C@H](c2ccc(O)cc2)NC(=O)[C@@H](Cc2c(Br)[nH]c3ccccc23)N(C)C(=O)[C@H](C)NC(=O)CC1
Activity (HeLa): Active

SMILES: C/C1=C\[C@H](C)C[C@H](C)OC(=O)C[C@H](c2ccc(O)cc2)NC(=O)[C@@H](Cc2ncnc3ccccc23)N(C)C(=O)C(C)NC(=O)[C@@H](C)C1 (stereo partly specified)
Activity (HeLa): inactive

SMILES: C=C1C[C@H](C)C(=O)N[C@@H](C)C(=O)N(C)[C@H](CC2(OC)OC(=O)Nc3ccccc32)C(=O)N[C@@H](c2ccc(O)cc2)CC(=O)O[C@@H](C)C[C@@H](C)C1=O (stereo partly specified)
Activity (HeLa): inactive

SMILES: C=C1C[C@H](C)C(=O)N[C@@H](C)C(=O)N(C)[C@H](Cc2c(Br)[nH]c3ccccc23)C(=O)N[C@@H](c2ccc(O)cc2)CC(=O)O[C@@H](C)C[C@@H](C)[C@@H]1O
Activity (HeLa): inactive

SMILES: C=C1C[C@H](C)C(=O)N[C@@H](C)C(=O)N(C)[C@H](Cc2c(Br)[nH]c3ccccc23)C(=O)N[C@@H](c2ccc(O)cc2)CC(=O)O[C@@H](C)C[C@@H](C)[C@H]1O
Activity (HeLa): inactive

SMILES: COC1(C[C@@H]2C(=O)N[C@@H](c3ccc(O)cc3)CC(=O)O[C@@H](C)C[C@@H](C)/C=C(\C)C[C@H](C)C(=O)N[C@@H](C)C(=O)N2C)OC(=O)Nc2ccccc21 (stereo in doubt; 5)
Activity (HeLa): inactive

SMILES: COC1(C[C@@H]2C(=O)N[C@@H](c3ccc(O)cc3)CC(=O)O[C@@H](C)C[C@@H](C)/C=C(\C)C[C@H](C)C(=O)N[C@@H](C)C(=O)N2C)OC(=O)Nc2ccccc21 (stereo in doubt; 5) [JASPLAKINOLIDEP]
GI50 (HCT-116; Homo sapiens, HCT-116): 350 nM
GI50 (MCF7): 4900 nM

SMILES: COC1(C[C@@H]2C(=O)N[C@@H](c3ccc(O)cc3)CC(=O)O[C@@H](C)C[C@@H](C)/C=C(\C)C[C@H](C)C(=O)N[C@@H](C)C(=O)N2C)OC(=O)Nc2ccccc21 (stereo in doubt; 6)
Activity (HeLa): inactive

SMILES: COC1(C[C@@H]2C(=O)N[C@@H](c3ccc(O)cc3)CC(=O)O[C@@H](C)C[C@@H](C)/C=C(\C)C[C@H](C)C(=O)N[C@@H](C)C(=O)N2C)OC(=O)Nc2ccccc21 (stereo in doubt; 6) [JASPLAKINOLIDEP]
GI50 (HCT-116): 380 nM
GI50 (MCF7): 2400 nM

SMILES: C/C1=C\[C@H](C)C[C@H](C)OC(=O)C[C@H](c2ccc(O)cc2)NC(=O)[C@@H](Cc2c(Br)[nH]c3ccccc23)N(C)C(=O)[C@H](CO)NC(=O)[C@@H](C)C1 [JASPAMIDE E]
GI50 (M14): 78 nM
GI50 (HCT-15): 970 nM
GI50 (SF-539): 170 nM
GI50 (786-0): 180 nM
GI50 (OVCAR-3): 530 nM
GI50 (HCT-116; Homo sapiens, HCT-116): 140 nM
Activity (HeLa): inactive
GI50 [1]: 22 nM
GI50 (MCF7; Homo sapiens, MCF7): 180 nM
GI50 (HOP-62): 140 nM

SMILES: C/C1=C\[C@H](C)C[C@H](C)OC(=O)C[C@H](c2ccc(O)cc2)NC(=O)[C@@H](Cc2c(Br)[nH]c3ccccc23)N(C)C(=O)[C@H](C)NC(=O)[C@@H](C)C1 [JASPAMIDE]
GI50 (M14): 56 nM
GI50 (HCT-15): 690 nM
GI50 (SF-539): 300 nM
GI50 (786-0): 20 nM
GI50 (OVCAR-3): 40 nM
GI50 (HCT-116; Homo sapiens, HCT-116): 100 nM
Activity (HeLa): Active
GI50 [1]: 31 nM
GI50 (HOP-62): 150 nM

SMILES: C=C1C[C@H](C)C(=O)N[C@@H](C)C(=O)N(C)[C@H](Cc2c(Br)[nH]c3ccccc23)C(=O)N[C@@H](c2ccc(O)cc2)CC(=O)O[C@@H](C)C[C@@H](C)C1=O [JASPLAKINOLIDE B]
GI50 (M14): 53 nM
GI50 (HCT-15): 6600 nM
GI50 (SF-539): 64 nM
GI50 (786-0): 510 nM
GI50 (OVCAR-3): 110 nM
GI50 (HCT-116; Homo sapiens, HCT-116): < 1 nM
Activity (HeLa): inactive
GI50 [1]: 1.9 nM
GI50 (MCF7; Homo sapiens, MCF7): 130 nM
GI50 (HOP-62): 140 nM

SMILES: C/C1=C\[C@H](C)C[C@H](C)OC(=O)C[C@H](c2ccc(O)cc2)NC(=O)[C@@H](C[C@]2(O)C(=O)Nc3ccccc32)N(C)C(=O)C(C)NC(=O)[C@@H](C)C1 (stereo partly specified) [JASPLAKINOLIDE S]
GI50 (HCT-116; Homo sapiens, HCT-116): 810 nM
Activity (HeLa): inactive
GI50 (MCF7; Homo sapiens, MCF7): 2300 nM
